In ChEMBL document CHEMBL1122812, “Novel amino-substituted 3-quinolinecarboxylic acid antibacterial agents: synthesis and structure-activity relationships” (1984):
Converted amounts (≈) assume the structure as drawn.

Experiments:
Assay type in all cases: functional
Escherichia coli = test: In vitro minimum inhibitory concentration against growth of Escherichia coli Vogel
How it was run: (§1)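 Tube serial dilution. Cultures grown overnight at 37 °C in tryptose phosphate broth or brain heart infusion broth. Compound stock of 1000 μg/mL (as free acid) made in minimal 0.5 N NaOH, then diluted in distilled water. Dilutions were mixed 1:1 with culture to a final 1×10^5 cells/mL and incubated 18–20 h at 37 °C. MIC = lowest concentration with no visible growth.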

Klebsiella pneumoniae = test: In vitro minimum inhibitory concentration against growth of Klebsiella pneumoniae strain 39645
How it was run: (§2)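 Tube serial dilution. Stocks at 1000 μg/mL (free acid) were made in minimal 0.5 N NaOH and diluted in distilled water. Cultures were grown overnight at 37 °C in tryptose phosphate or brain heart infusion broth. Final inoculum was 1×10^5 cells/mL, incubated 18–20 h at 37 °C. MIC was the lowest concentration preventing visible growth.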

[1] = Antibacterial activity in mice after intraperitoneal administration with 0.5 mL of Escherichia coli Vogel inoculum; conditions: sc
How it was run: (§3)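 Female ICR mice (18-20 g) infected intraperitoneally with 0.5 mL of E. coli Vogel (grown in brain heart infusion broth, suspended in saline) at 1.9×10^7 cells/mL. Compound as free acid dissolved in dilute NaOH and diluted with water, given once (0.5 mL) sc or po at 0.5 h postinfection. Groups of 10 mice at four or five dose levels, with nonmedicated controls. Deaths recorded daily for 7 days; PD50 by probit analysis.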

Mus musculus = test: Compound was evaluated for antibacterial activity in mice after peroral administration with 0.5 mL of Escherichia coli Vogel inoculum; conditions: po, read-out: PD50; how it was run: as §3
Pseudomonas aeruginosa = test: In vitro minimum inhibitory concentration against growth of Pseudomonas aeruginosa MGH-2; how it was run: as §1
Staphylococcus aureus = test: In vitro minimum inhibitory concentration against growth of Staphylococcus aureus Smith; how it was run: as §2

| SMILES | MIC (Escherichia coli) [µg/mL] | MIC (Klebsiella pneumoniae) [µg/mL] | PD50 [1] [mg/kg] | ED50 (Mus musculus) [mg/kg] | MIC (Pseudomonas aeruginosa) [µg/mL] | MIC (Staphylococcus aureus) [µg/mL] |
| --- | --- | --- | --- | --- | --- | --- |
| CNn1cc(C(=O)O)c(=O)c2cc(F)c(N3CCNCC3)cc21 | 1 (≈ 3.12 µM) | 1 (≈ 3.12 µM) | 0.3 | 6.4 | 1 (≈ 3.12 µM) | 1.95 (≈ 6.09 µM) |
| CN1CCN(c2cc3c(cc2F)c(=O)c(C(=O)O)cn3N(C)C)CC1 | 0.5 (≈ 1.44 µM) | – | 1.6 | – | – | – |
| CNn1cc(C(=O)O)c(=O)c2cc(F)c(N3CCCNCC3)cc21.Cl | – | – | 2.8 | – | – | – |
| CNn1cc(C(=O)O)c(=O)c2cc(F)c(N3CCCN(C)CC3)cc21.Cl | 1.95 | – | 5.5 | – | – | – |
| CCCN1CCN(c2cc3c(cc2F)c(=O)c(C(=O)O)cn3NC)CC1 | 0.25 (≈ 0.69 µM) | – | 14.2 | – | – | – |
| CNn1cc(C(=O)O)c(=O)c2cc(F)c(N3CCCC3)cc21 | 1 (≈ 3.28 µM) | – | – | – | – | – |
| CNn1cc(C(=O)O)c(=O)c2cc(F)c(N3CCOCC3)cc21 | 0.5 (≈ 1.56 µM) | – | 16.6 | – | – | – |
| C=CCNn1cc(C(=O)O)c(=O)c2cc(F)c(N3CCN(C)CC3)cc21 | 1 (≈ 2.77 µM) | – | 19 | – | – | – |
| CCn1cc(C(=O)O)c(=O)c2cc(F)c(N3CCNCC3)cc21 [NORFLOXACIN] | 0.5 (≈ 1.57 µM) | 0.5 (≈ 1.57 µM) | 0.3 | 5.9 | 1 (≈ 3.13 µM) | 1.95 (≈ 6.11 µM) |
| CNn1cc(C(=O)O)c(=O)c2cc(F)c(N3CCC(O)CC3)cc21 | 1.95 (≈ 5.82 µM) | – | – | – | – | – |
| CCOC(=O)c1cn(NC)c2cc(N3CCN(C)CC3)c(F)cc2c1=O.CS(=O)(=O)O | 62.5 | – | – | – | – | – |
| CNn1cc(C(=O)O)c(=O)c2cc(F)c(N3CCSCC3)cc21 | 0.5 (≈ 1.48 µM) | – | – | – | – | – |
| CCn1cc(C(=O)O)c(=O)c2cc(F)c(N3CCN(C)CC3)cc21 [PEFLOXACIN] | 0.25 (≈ 0.75 µM) | 0.5 (≈ 1.5 µM) | 0.5 | 1.1 | 1 (≈ 3 µM) | 1 (≈ 3 µM) |
| CCCNn1cc(C(=O)O)c(=O)c2cc(F)c(N3CCN(C)CC3)cc21 | 1.95 (≈ 5.38 µM) | – | 33 | – | – | – |
| CNn1cc(C(=O)O)c(=O)c2cc(F)c(N3CCC(O)C3)cc21 (configuration not stated) | 1 (≈ 3.11 µM) | – | – | – | – | – |
| CNn1cc(C(=O)O)c(=O)c2cc(F)c(N3CCCC(O)C3)cc21 (configuration not stated) | – | – | 41 | – | – | – |
| CN1CCN(c2cc3c(cc2F)c(=O)c(C(=O)O)cn3N)CC1 | 1.95 (≈ 6.09 µM) | – | 2.9 | – | – | – |
| CCN1CCN(c2cc3c(cc2F)c(=O)c(C(=O)O)cn3NC)CC1 | 0.5 (≈ 1.44 µM) | – | – | – | – | – |
| CNn1cc(C(=O)O)c(=O)c2cc(F)c(N3CCN(C(C)=O)CC3)cc21 | 15.6 (≈ 43.1 µM) | – | 109 | – | – | – |
| CNn1cc(C(=O)O)c(=O)c2cc(F)c(N3CCN(C)CC3)cc21 [AMIFLOXACIN] | 0.25 (≈ 0.748 µM) | 0.25 (≈ 0.748 µM) | – | 1 | 1 (≈ 2.99 µM) | 1 (≈ 2.99 µM) |
| CNn1cc(C(=O)O)c(=O)c2cc(F)c(N3CC[N+](C)([O-])CC3)cc21 | 15.6 (≈ 44.5 µM) | – | 9.4 | – | – | – |
| CCNn1cc(C(=O)O)c(=O)c2cc(F)c(N3CCN(C)CC3)cc21 | 0.5 (≈ 1.44 µM) | – | – | – | – | – |
| CNn1cc(C(=O)O)c(=O)c2cc(F)c(N3CCN(C(C)C)CC3)cc21 | 0.5 (≈ 1.38 µM) | – | 1.5 | – | – | – |
